According to ChEMBL document CHEMBL4513216, “Probing the Open Global Health Chemical Diversity Library for Multistage-Active Starting Points for Next-Generation Antimalarials” (ACS Infect Dis, 2020):

Experiment: Toxicity liver stage against HepG2, at 10uM
Assay type: cell-based
Set-up: test concentration 10 uM, cell line HepG2-A16-CD81EGFP
Settings: human, HepG2-A16-CD81EGFP cells; read-out: INHIBITION
Summary of the method: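 Uninfected HepG2-A16-CD81EGFP cells, 3 × 10^3 per well, 1536-well, plated on prespotted compound at 10 μM final, parasite-free screening media added to match infected plates; puromycin 10 μM positive, DMSO 0.5% negative; run in parallel with 48 h PbLuc assay at 37 °C, 5% CO2; viability by CellTiter-Glo luminescence, normalized to controls.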

First: CCCn1cnc2c1CN(S(=O)(=O)c1ccc(F)cc1)[C@H](C(=O)OC)C2
Second: CC(C(=O)NCc1ccnc(Oc2ccc(F)cc2)c1)n1cncn1 (stereo not drawn)
The cytotoxicity at 10 µM of the first is higher: 1.2% for the first, -3.63% for the second.

Compared with `O[C@H]1COCCN(Cc2cccc(C(F)(F)F)c2)C1`, `NC(=O)CN1CCOCC(Cc2ccccc2)C1` (stereo not drawn) is higher in cytotoxicity at 10 µM: -1.8% for the first, 0.579% for the second.

Compared with `CCN(CC)C(=O)CSc1nc2nc(C)ccc2o1`, `CCN(CC)c1ccc(C(=O)N2CCCC2Cn2cc(C)cn2)cn1` (stereo not drawn) is lower in cytotoxicity at 10 µM: 5.73% for the first, -17.2% for the second.

Compared with `Cc1nn(-c2ncnc3[nH]cnc23)c2c1C(CC(C)C)CC(=O)N2` (stereo not drawn), `Cc1nn(-c2ncnc3[nH]cnc23)c2c1C(C(C)(C)C)CC(=O)N2` (stereo not drawn) is lower in cytotoxicity at 10 µM: 11.2% for the first, 5.08% for the second.

First: CC(C)NC(=O)N1CCCC2(CCN(c3ccsc3)C2=O)C1 (stereo not drawn)
Second: CC(=O)NC1CCCN(Cc2ccn(C)c(=O)c2)C1 (stereo not drawn)
The cytotoxicity at 10 µM of the first is lower: -0.42% for the first, 2.34% for the second.

First: COc1cc(N2CC[C@@H]3O[C@@H](C(=O)NC(C)C)C[C@@H]32)ncn1
Second: COC(=O)C1CCCN1C(=O)c1cc(CC(C)C)no1 (stereo not drawn)
The cytotoxicity at 10 µM of the first is lower: 7.66% for the first, 14% for the second.

First: CN(C)Cc1cn2c(n1)CN(C1CCOC1)CC2 (stereo not drawn)
Second: CC(C)c1cc(C(=O)N[C@H]2CN(C3CCOCC3)C[C@@H]2C2CC2)no1
The cytotoxicity at 10 µM of the first is higher: 6.43% for the first, 6.31% for the second.

First: O=c1ccc(-c2cccs2)nn1CN1CCN(C2CCS(=O)(=O)C2)CC1 (stereo not drawn)
Second: O=C1CC(c2ccncc2)C2(CCN(CC3CC3)CC2)N1 (stereo not drawn)
The cytotoxicity at 10 µM of the first is lower: 9.99% for the first, 11.3% for the second.

First: CCc1ccc(NC(=O)CC2Cn3ncnc3NC2=O)cc1 (stereo not drawn)
Second: Cc1cc(CNC(=O)Nc2ccc(C(=O)NC3CC3)cc2)no1
The cytotoxicity at 10 µM of the first is higher: 6.47% for the first, -0.396% for the second.

Compared with `CN(C)CC1CSCCCN1C(=O)c1ccc(=O)[nH]c1` (stereo not drawn), `CN(C)C[C@H]1OC[C@@H]2CCN(C(=O)c3ccco3)C[C@@H]21` is higher in cytotoxicity at 10 µM: 2.76% for the first, 4.84% for the second.

Going from `CC(C)N1CCn2c(nc3cc(C(N)=O)ccc32)C1` to `Cc1ccc(-c2nc(C(=O)N3CCN(C(=O)N(C)C)CC3)cs2)c(C)c1`, the cytotoxicity at 10 µM rises from -11.3% to -7.98%.

Compared with `Cc1noc([C@@]23CCO[C@@H]2CCN(C(=O)c2sccc2C)C3)n1`, `Cc1nc(C2CCN(C(=O)c3cnc(N(C)C)nc3)CC2)c2sccn12` is higher in cytotoxicity at 10 µM: -8.23% for the first, -4.5% for the second.

Going from `O=c1cc(Cn2ccnc2)nc2n1CCCN(Cc1ccsc1)C2` to `CCc1cc(-c2nccn2-c2ccccc2CN2CCOCC2)on1`, the cytotoxicity at 10 µM falls from -0.808% to -7.91%.

Going from `CCCNC(=O)c1nn(CC)cc1NC(=O)c1c(C)nn(C)c1C` to `COc1ccc(NC(=O)Cc2c(C)nc3c(c2C)c(=O)[nH]n3C)cn1`, the cytotoxicity at 10 µM rises from -7.95% to 7.32%.

Going from `Cc1nc(C)c(C(=O)N2CCc3nnc(C4CCCCN4C)n3CC2)o1` (stereo not drawn) to `Cc1cccn2c(NC(C)(C)C)c(C3CCN(C(=O)C4CC4)CC3)nc12`, the cytotoxicity at 10 µM rises from 1.9% to 3.53%.

Compared with `O=C(NCC1CCOCC1)c1cc(-c2cccnc2)c2cnccc2n1`, `O=C(O)CC1COCCN1Cc1ccccc1-c1ccccc1` (stereo not drawn) is lower in cytotoxicity at 10 µM: 13.2% for the first, 12.9% for the second.

Compared with `O=C(c1cncs1)N1CCOC(c2cc(CCO)[nH]n2)C1` (stereo not drawn), `Cc1ccc(Cl)c(CN2CCN(C)C(C(=O)O)C2)c1F` (stereo not drawn) is higher in cytotoxicity at 10 µM: -0.49% for the first, -0.0679% for the second.

Going from `Cc1ncc(CN2CCC(O)(c3ccccc3F)CC2)cn1` to `COc1ccccc1C1(CNc2ccc(C(=O)N(C)C)cn2)CC1`, the cytotoxicity at 10 µM falls from 0.46% to -10.5%.

Going from `CCN(CC)S(=O)(=O)c1cc2c3c(c1)c(C)cc(=O)n3CC2` to `COC(=O)[C@@H]1C[C@H](NC(=O)Cn2c(=O)cc(C)c3ccccc32)CN1C`, the cytotoxicity at 10 µM falls from 5.45% to -3.44%.

First: Cc1cc(N2CCC(c3n[nH]c4nccnc34)C2)ncn1 (stereo not drawn)
Second: c1cnn(C2CN(c3ncnc4[nH]ccc34)C2)c1
The cytotoxicity at 10 µM of the first is lower: -22.7% for the first, 1.87% for the second.

Compared with `Clc1ccc(C(CNCc2cccnc2)n2cccn2)cc1` (stereo not drawn), `CN(Cc1ccco1)Cc1ccccc1CNC(=O)c1ccncc1` is lower in cytotoxicity at 10 µM: -5.07% for the first, -9.87% for the second.

First: Cn1cc(CCC(=O)NC(c2ccc(F)cc2)C(F)(F)F)cn1 (stereo not drawn)
Second: Cc1noc([C@@H](C)NCc2ccc(F)cc2)c1C(=O)O
The cytotoxicity at 10 µM of the first is higher: 1.68% for the first, -5.57% for the second.

Compared with `CCOC(=O)c1ccc(CNC(=O)c2ccon2)o1`, `COC(=O)CCC(=O)Nc1ccc(Br)c(C)n1` is lower in cytotoxicity at 10 µM: 8.64% for the first, 7.07% for the second.

First: O=C(Nc1ccccn1)c1nc(N2CCCC2)ncc1Cl
Second: Cc1ccsc1C(=O)Nc1cnn(CC(=O)NC2CCCC2)c1
The cytotoxicity at 10 µM of the first is lower: -8.77% for the first, -1.65% for the second.

Compared with `Cc1cc(S(=O)(=O)Nc2cccc(I)c2)sc1C(=O)O`, `CC(=O)c1cccc(NS(=O)(=O)c2cc(C)c(C(=O)O)s2)c1` is lower in cytotoxicity at 10 µM: 3.76% for the first, 0.178% for the second.

Going from `Cn1cc(Br)c(=O)c(NS(=O)(=O)c2ccc(Cl)cc2)c1` to `Cc1ccc(S(=O)(=O)NC(=O)c2cccc(OCC(N)=O)c2)s1`, the cytotoxicity at 10 µM falls from -5.28% to -9.55%.

Going from `CCNC(=O)CCCC(=O)N1CCc2cc(Cl)cc(Cl)c2C1` to `CS(=O)(=O)CCCNC(=O)NC1CC(c2cccc(Cl)c2)C1` (stereo not drawn), the cytotoxicity at 10 µM rises from -15.1% to -3.17%.

First: Cc1ccc(F)c(NCC(C)(C)S(C)(=O)=O)c1
Second: Cc1cc(CN2CCOCS2(=O)=O)ccc1F
The cytotoxicity at 10 µM of the first is higher: -7.6% for the first, -8.02% for the second.

Compared with `NC(=O)NC(=O)CCn1ccc(-c2ccsc2)n1`, `Cn1c(C(N)=O)ccc1-c1ccccc1` is lower in cytotoxicity at 10 µM: 8.56% for the first, 3.18% for the second.

First: CC(C)OCCN(C)CC(c1cccs1)N1CCOCC1 (stereo not drawn)
Second: Cc1nc(CN2C(=O)COC3(CCN(Cc4ccco4)CC3)C2C)cs1 (stereo not drawn)
The cytotoxicity at 10 µM of the first is higher: -4.34% for the first, -13.5% for the second.

First: CC(C)c1nc(CNc2ccc(CCO)cc2)cs1
Second: CNc1nc(CNC(=O)Nc2ccc(SC)c(F)c2)cs1
The cytotoxicity at 10 µM of the first is higher: 20.1% for the first, -5.75% for the second.

Going from `Cc1c(I)cccc1C(=O)NCC1(CO)CC1` to `CN1CC2(CCC(C(=O)O)CC2)Oc2ccccc2C1=O` (stereo not drawn), the cytotoxicity at 10 µM rises from -4.11% to 2%.

Going from `CCN1CCN(c2ccc(F)cc2C(C)NCc2ccncc2)CC1` (stereo not drawn) to `Cc1ccc(CN2CCc3ncnc(-c4ccncc4)c3CC2)o1`, the cytotoxicity at 10 µM rises from -1.4% to -1.19%.

Going from `COc1ccc([C@@H]2CN(c3cc(OC)nc(N)n3)C[C@H]2N(C)C)cc1` to `CC(=O)Nc1ccc2nc(CN(C)Cc3noc(C)n3)ccc2c1`, the cytotoxicity at 10 µM falls from 15% to 3.47%.

First: Cc1nc(C)c(C)c(N2CCC3(CCN(C)C3)C2)n1 (stereo not drawn)
Second: Cc1ccnc(N2C[C@H]3CC[C@@H](C2)N(CC2CCC2)C3=O)n1
The cytotoxicity at 10 µM of the first is lower: -4.88% for the first, 11.4% for the second.

Compared with `CN(C)CCCNC(=O)C(c1cccc(F)c1)N(C)C` (stereo not drawn), `O=C1CN(CCCNS(=O)(=O)c2cccc(C(=O)NC3CC3)c2)CCN1` is higher in cytotoxicity at 10 µM: -4.58% for the first, -3.45% for the second.

First: CCc1noc(CN(C)Cc2cc3ccc(Cl)cc3[nH]c2=O)n1
Second: Cc1cc(CNc2cc(Cl)ccc2C)no1
The cytotoxicity at 10 µM of the first is higher: 4.92% for the first, -7.01% for the second.

Going from `COc1c(F)cc(-c2cn(CCn3c(C)cc(C)nc3=O)nn2)cc1Cl` to `CCOCCCn1c(NC(=O)c2cnn(C)c2)nc2ccccc21`, the cytotoxicity at 10 µM falls from -1.72% to -12.1%.

First: CN(C)S(=O)(=O)N1C[C@@H](Oc2ccccn2)[C@H]2OCCC[C@H]21
Second: c1ccc(Cn2cc3c(n2)C(CNCc2ccco2)OCC3)nc1 (stereo not drawn)
The cytotoxicity at 10 µM of the first is higher: 1.16% for the first, -7.85% for the second.

First: CNC(=O)C1(CCCc2ccncc2)CCN1 (stereo not drawn)
Second: CNC(=O)C1(CCCc2ccncc2)CCCCN1 (stereo not drawn)
The cytotoxicity at 10 µM of the first is higher: -9.08% for the first, -37.5% for the second.

Going from `c1cc(CN2CCC3(CC2)CC(N2CCCC2)CO3)co1` (stereo not drawn) to `CC1c2ncc(CNC(=O)C3CC3)n2CCN1Cc1nccs1` (stereo not drawn), the cytotoxicity at 10 µM falls from 2.38% to -5.43%.

`CCCSCC(=O)N1C[C@@H]2CC[C@H]1CN(c1ncccn1)C2` gave a cytotoxicity at 10 µM of 4.42%.
